Screening data (PubChem)
A selection: hits, their analogues and other compounds. The true share with any hit is near 1.8%.
CHRM4 agonist – human M4 muscarinic receptor agonists, primary screen, CHO-K1 cells, Fluo-8 calcium fluorescence; Muscarinic acetylcholine receptor M4 (Homo sapiens), P08173; CHO-K1 hM4/Gqi5; vehicle 0%, full acetylcholine response 100%; activation, % at 3 µM; 0.14% of 360,000 active; AID 624127, 2012;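 active = activation above the run mean over all test wells plus 3 SD, cut at about 32% in these data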;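 also: peak over basal fluorescence ratio per well then scaled between controls; 0% = DMSO wells and 100% = acetylcholine at EC100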
CHRM5 PAM – human M5 muscarinic receptor positive allosteric modulators, primary screen, CHO-K1 cells, Fluo-8 calcium fluorescence; 0.3% of 360,000 active; Muscarinic acetylcholine receptor M5 (Homo sapiens), P08912; CHO-K1 hM5, ACh EC20 PAM; 0% = ACh EC20, 100% = ACh EC100; AID 624038, 2012; activation, % at 3 µM;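 active = activation above the run cutoff, the mean activation of all test compounds plus 3 SD, cut at about 18% in these data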
Target sequence (P08912 whole entry, looked up): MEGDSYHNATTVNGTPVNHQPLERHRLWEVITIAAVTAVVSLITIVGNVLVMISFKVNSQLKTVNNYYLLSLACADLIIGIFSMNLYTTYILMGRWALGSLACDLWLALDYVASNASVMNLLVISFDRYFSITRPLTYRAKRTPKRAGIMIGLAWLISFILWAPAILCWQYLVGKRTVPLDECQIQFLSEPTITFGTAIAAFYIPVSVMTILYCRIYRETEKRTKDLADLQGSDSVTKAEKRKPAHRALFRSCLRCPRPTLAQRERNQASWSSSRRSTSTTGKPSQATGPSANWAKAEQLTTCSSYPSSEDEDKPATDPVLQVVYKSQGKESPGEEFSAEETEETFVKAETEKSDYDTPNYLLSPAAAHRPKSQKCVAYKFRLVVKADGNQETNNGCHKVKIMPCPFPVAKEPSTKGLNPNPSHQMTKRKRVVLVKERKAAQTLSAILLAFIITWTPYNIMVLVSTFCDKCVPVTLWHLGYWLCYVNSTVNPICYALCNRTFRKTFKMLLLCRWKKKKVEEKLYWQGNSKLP
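system = human M5 receptor in CHO-K1 cells | reagent = EC20 acetylcholine as agonist stimulus | compound dosing = single-point, 3 µM nominal | incubation = Fluo-8 loading 80 min at 37 °C plus 30 min room temperature | detection = Fluo-8 calcium dye fluorescence, kinetic read | benchmarks = low control EC20 acetylcholine (0%), high control EC100 acetylcholine (100%)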
M4 antag – human M4 muscarinic receptor antagonists, primary screen, CHO cells, Fluo-8 calcium fluorescence; Muscarinic acetylcholine receptor M4 (Homo sapiens), P08173; CHO-hM4 cells, ACh EC80; inhibition, % at 3 µM; 0.73% of 360,000 active;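 active = inhibition above its plate's cutoff, the mean inhibition of sample wells plus 3 SD, cut at about 27% in these data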;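 also: 0% = acetylcholine EC80 with DMSO and 100% = DMSO without agonist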
CHRM4 PAM – human M4 muscarinic receptor positive allosteric modulators, primary screen, CHO-K1 cells, Fluo-8 calcium fluorescence; 0.4% of 360,000 active; activation, % at 3 µM; Muscarinic acetylcholine receptor M4 (Homo sapiens), P08173; CHO-K1 hM4/Gqi5, ACh EC20; 0% = ACh EC20, 100% = maximal ACh; AID 624126, 2012;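 active = activation above its plate's cutoff, the mean activation of sample wells plus 3 SD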
CHRM5 agonist – human M5 muscarinic receptor agonists, primary screen, CHO-K1 cells, Fluo-8 calcium fluorescence | Muscarinic acetylcholine receptor M5 (Homo sapiens), P08912 | CHO-K1 hM5 cells; 0% DMSO wells, 100% maximal acetylcholine response | activation, % at 3 µM | 0.19% of 360,000 active;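 active = activation above the run's mean over test compounds plus 3 SD, cut at about 23% in these data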;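 also: signal is peak over basal fluorescence ratio across the kinetic read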
M5 antag – human M5 muscarinic receptor antagonists, primary screen, CHO cells, Fluo-8 calcium fluorescence; 0.59% of 360,000 active; Muscarinic acetylcholine receptor M5 (Homo sapiens), P08912; CHO-hM5 cells, ACh EC80; AID 624040, 2012; inhibition, % at 3 µM;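 active = inhibition above a per-plate cutoff, the mean of that plate's test compounds plus 3 SD, cut at about 27% in these data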;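 also: 0% = acetylcholine EC80 with DMSO and 100% = DMSO without agonist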
The depositor's hits bear a star; . = no result given; ! = not active in a repeat.

SMILES	CHRM4 agonist	CHRM5 PAM	M4 antag	CHRM4 PAM	CHRM5 agonist	M5 antag
O=c1[nH]c2ccccc2n1C1CCN(C(c2cc3ccccc3o2)c2nnnn2-c2ccc3c(c2)OCCO3)CC1 (stereo unspecified)	17	-17	10	-11	2	21
C=CCn1c(O)c(C(C)=Nc2ccc(NC(C)=O)cc2)c(=O)[nH]c1=O	0	4	-6	21*	-1	-5
COC(=O)C1=C(c2ccccc2OCc2ccccc2)C[C@@H]2CC[C@H]1N2C(=O)NCCOc1ccccc1	18	-19	-1	-15	-5	16
CCOc1cc2c(cc1OCC)-n1cccc1C(c1cccc(F)c1F)NC2 (stereo unspecified)	0	-4	0	-4	-4	11
CCOP(=O)(OCC)c1ccc(OP(=O)(c2cccc([N+](=O)[O-])c2)c2cccc([N+](=O)[O-])c2)cc1	1	11	-10	21	1	-3
CCN(CC)CCC(=O)O[C@H]1CC[C@]2(C)C3CC[C@@]4(C)C(CC[C@]4(C)O)C3CC[C@H]2C1 (stereo partly specified)	29	-37	28*	-10	1	27
O=C1NCN(c2ccccc2)C12CCN(C(CCc1ccccc1)c1nnnn1-c1ccc3c(c1)OCCO3)CC2 (stereo unspecified)	2	2	-8	4	5	5
COc1cc(/C=C/c2nc3ccccc3c(=O)n2-c2ccc(O)cc2)ccc1O	22	-12	29*	-12	3	25
O=C1CC(c2cccnc2)=NN1c1ccc(Cl)cc1Cl	3	-6	-4	0	4	5
COc1cc(C2NCc3ccccc3-n3cccc32)ccc1O (stereo unspecified)	4	0	-4	7	2	0
C[N+]1(C)C2CC(OC(=O)C(CO)c3ccccc3)CC1C1OC12 (stereo unspecified)	.	-18	.	.	-1	99*
COC(=O)C1=C(c2ccccc2)C[C@@H]2CC[C@H]1N2C	1	-39	21	-20	-11	63*
O=C1NC(=O)C(=Cc2ccc(-c3ccc(F)cc3O)o2)C(=O)N1	12	5	-6	26*	25*	16
CC1N=C(c2ccccc2)c2cc(Br)ccc2NC1=O (stereo unspecified)	0	-2	-9	-1	-3	10
CC(=O)O[C@H]1CC[C@@]2(C)[C@H](C1)C(=O)C[C@H]1[C@@H]3CC[C@@H]4[C@@H](CN5C[C@@H](C)CC[C@H]5[C@@]4(C)O)[C@@H]3C[C@@H]12	0	-6	65*	-15	-7	10
CC1=CC(C)CC(C)OC(=O)CC(c2ccc(O)cc2)NC(=O)C(Cc2c(Br)[nH]c3ccccc23)N(C)C(=O)C(C)NC(=O)C(C)C1 (stereo unspecified)	-1	17	-9	10	1	-9
COC(=O)C1=C(c2ccc(C(C)=O)cc2)C[C@@H]2CC[C@H]1N2C(=O)NCc1ccc2c(c1)OCO2	-1	-1	-5	-5	0	5
O=[N+]([O-])c1cc([As](=O)(O)O)ccc1O	0	-13	-18	6	36*	-2
CCN(CC)c1ccc(/C=C/[N+](=O)[O-])cc1	71*	-31	29*	-28	96*	90*
CN1[C@@H]2CC[C@H]1CC(OC(=O)C1C=Nc3ccccc31)C2 (stereo partly specified)	2	-6	9	-12	-1	4
S=C=Nc1cccc(C2(N3CCCCC3)CCCCC2)c1	1	-19	25	-15	-2	27*
O=C(c1ccc2c(c1)OCO2)C1CCCN(CC2CCCCC2)C1 (stereo unspecified)	0	-11	41*	-24	-11	8
CC(CC(C#N)(c1ccccc1)c1ccccc1)N1CCOCC1 (stereo unspecified)	-3	-29	26	-9	-12	13
CCc1ccc(-n2c(O)c(/C=N/N3CCCCC3c3cccnc3)c(=O)[nH]c2=O)cc1 (stereo unspecified)	0	19*	0	11	3	-11
CN(C)CC#CCC(O)(c1ccccc1)C1CCCC1 (stereo unspecified)	1	-17	87*	-34	-8	94*
SMILES	CHRM4 agonist	CHRM5 PAM	M4 antag	CHRM4 PAM	CHRM5 agonist	M5 antag
O=C(COc1ccc(Cl)cc1)N(c1ccccc1Cl)C1CN2CCC1CC2 (stereo unspecified)	6	-32	11	-39	-19	12
Cc1[nH]c2ccc(OC(F)(F)F)cc2c1CCNCc1cccc([N+](=O)[O-])c1	24	-13	16	-11	17	29*
CC(C)COC(=O)c1ccccc1C(=O)OCC(C)C	1	2	-5	3	-1	8
CCOC(=O)CC(SP1(=S)OCC2(CCCCC2)CO1)C(=O)OCC (stereo unspecified)	11	-25	1	-4	1	4
CCOC(=O)c1ccc(NC(=O)N2C[C@@H]3C[C@@H](C2)c2cccc(=O)n2C3)cc1	0	-9	69*	-14	-1	3
Nc1ccnn1C1CCNCC1	0	-5	-5	-1	-3	27*
c1ccc2c[n+](CCCCCCCCCC[n+]3ccc4ccccc4c3)ccc2c1	1	-16	27*	-10	-7	3
COc1ccc(-n2c(O)c(/C=C/C=Nc3ccccc3)c(=O)[nH]c2=O)cc1	24	-14	15	-9	24*	15
Cc1ccc2c(c1)C(c1ccccc1)=NCC(=O)N2C	0	-8	-2	-8	0	23
CCOC(=O)c1cccc(C2=C(CNC(=O)c3ccc([N+](=O)[O-])cc3)[C@H]3CC[C@@H](C2)N3Cc2ccccc2)c1	3	-7	-8	-5	-3	13
O=[N+]([O-])c1ccc(-[n+]2c(-c3ccccc3)cc(-c3ccccc3)cc2-c2ccccc2)cc1	1	-25	40*	-10	-23	13
CC(C)N(CCC(C(N)=O)(c1ccccc1)c1ccccn1)C(C)C (stereo unspecified)	0	-18	22	-16	-2	39*!
N#CC(C#N)=NNc1ccc(-n2ccc(C(F)(F)F)n2)cc1	16	-21	8	-3	14	30*
COC(=O)C1=C(c2ccc3ccccc3c2)C[C@@H]2CC[C@H]1N2C(=O)NC1CC1	1	-3	-6	-4	4	1
